Source: ChEMBL document CHEMBL4706499, “PTG-0861: A novel HDAC6-selective inhibitor as a therapeutic strategy in acute myeloid leukaemia” (Eur J Med Chem, 2020)
Activity calls are given as the source filed them. The calls are words filed in the database; no cut-off is given here.

Assays:
MV4-11 [1] = experiment: Cytotoxicity against human MV4-11 cells measured after 72 hrs by spectrophotometer method; assay type: functional, cell-based; details: MV4-11, 72 h
[2] = Cytotoxicity against human MRC9 cells measured after 72 hrs by spectrophotometer method; assay type: cell-based; details: MRC9, 72 h
Histone deacetylase 6 = molecular target: T1, Histone deacetylase 6 (Danio rerio, UniProt F8W4B7); experiment: Inhibition of N-terminal 6 His-SUMO tagged Zebrafish HDAC6 CD2 domain expressed in Escherichia coli BL21(DE3) RILP pretreated for 10 mins before FITC-M344 addition and measured after 10 mins by fluorescence polarization competition assay
T1 sequence (F8W4B7 whole entry): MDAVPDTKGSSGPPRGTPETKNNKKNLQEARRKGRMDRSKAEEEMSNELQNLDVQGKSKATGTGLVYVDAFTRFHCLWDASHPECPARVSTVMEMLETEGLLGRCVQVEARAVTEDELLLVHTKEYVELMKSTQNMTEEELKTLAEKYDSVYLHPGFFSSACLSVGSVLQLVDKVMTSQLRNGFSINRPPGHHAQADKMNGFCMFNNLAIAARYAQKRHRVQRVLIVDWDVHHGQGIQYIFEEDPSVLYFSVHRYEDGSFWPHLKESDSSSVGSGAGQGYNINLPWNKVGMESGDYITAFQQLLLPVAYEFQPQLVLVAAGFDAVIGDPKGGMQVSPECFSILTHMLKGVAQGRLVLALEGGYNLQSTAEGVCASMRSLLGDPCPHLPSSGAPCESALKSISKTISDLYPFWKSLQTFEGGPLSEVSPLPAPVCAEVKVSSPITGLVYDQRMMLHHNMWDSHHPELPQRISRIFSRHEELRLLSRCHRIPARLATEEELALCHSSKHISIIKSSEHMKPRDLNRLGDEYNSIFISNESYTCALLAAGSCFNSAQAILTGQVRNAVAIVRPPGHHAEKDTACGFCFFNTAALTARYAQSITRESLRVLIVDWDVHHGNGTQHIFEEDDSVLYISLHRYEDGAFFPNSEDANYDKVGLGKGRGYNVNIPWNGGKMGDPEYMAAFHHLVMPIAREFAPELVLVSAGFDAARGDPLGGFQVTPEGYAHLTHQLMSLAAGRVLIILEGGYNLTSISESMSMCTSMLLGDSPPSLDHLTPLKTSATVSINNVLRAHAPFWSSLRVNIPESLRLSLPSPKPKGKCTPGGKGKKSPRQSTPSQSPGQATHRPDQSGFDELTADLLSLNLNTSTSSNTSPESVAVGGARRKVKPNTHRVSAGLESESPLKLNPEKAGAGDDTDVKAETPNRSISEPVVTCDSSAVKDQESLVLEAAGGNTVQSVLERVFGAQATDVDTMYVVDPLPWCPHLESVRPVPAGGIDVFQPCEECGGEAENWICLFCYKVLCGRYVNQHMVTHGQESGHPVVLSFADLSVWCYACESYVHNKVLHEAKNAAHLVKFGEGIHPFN

[3] = Selectivity ratio of IC50 for full length recombinant human HDAC3 to IC50 for full length recombinant human HDAC6
[4] = Cytotoxicity against human MRC9 cells; assay type: functional, cell-based
[5] = molecular target: T2, Protein deacetylase HDAC6 (Homo sapiens) (UniProt Q9UBN7); experiment: Inhibition of HDAC6 in human MV4-11 cells assessed as increase in acetylation of alpha tubulin at 0.5 uM measured after 6 hrs by Western blot assay relative to histone H3 acetylation; assay type: cell-based
T2 sequence (whole entry): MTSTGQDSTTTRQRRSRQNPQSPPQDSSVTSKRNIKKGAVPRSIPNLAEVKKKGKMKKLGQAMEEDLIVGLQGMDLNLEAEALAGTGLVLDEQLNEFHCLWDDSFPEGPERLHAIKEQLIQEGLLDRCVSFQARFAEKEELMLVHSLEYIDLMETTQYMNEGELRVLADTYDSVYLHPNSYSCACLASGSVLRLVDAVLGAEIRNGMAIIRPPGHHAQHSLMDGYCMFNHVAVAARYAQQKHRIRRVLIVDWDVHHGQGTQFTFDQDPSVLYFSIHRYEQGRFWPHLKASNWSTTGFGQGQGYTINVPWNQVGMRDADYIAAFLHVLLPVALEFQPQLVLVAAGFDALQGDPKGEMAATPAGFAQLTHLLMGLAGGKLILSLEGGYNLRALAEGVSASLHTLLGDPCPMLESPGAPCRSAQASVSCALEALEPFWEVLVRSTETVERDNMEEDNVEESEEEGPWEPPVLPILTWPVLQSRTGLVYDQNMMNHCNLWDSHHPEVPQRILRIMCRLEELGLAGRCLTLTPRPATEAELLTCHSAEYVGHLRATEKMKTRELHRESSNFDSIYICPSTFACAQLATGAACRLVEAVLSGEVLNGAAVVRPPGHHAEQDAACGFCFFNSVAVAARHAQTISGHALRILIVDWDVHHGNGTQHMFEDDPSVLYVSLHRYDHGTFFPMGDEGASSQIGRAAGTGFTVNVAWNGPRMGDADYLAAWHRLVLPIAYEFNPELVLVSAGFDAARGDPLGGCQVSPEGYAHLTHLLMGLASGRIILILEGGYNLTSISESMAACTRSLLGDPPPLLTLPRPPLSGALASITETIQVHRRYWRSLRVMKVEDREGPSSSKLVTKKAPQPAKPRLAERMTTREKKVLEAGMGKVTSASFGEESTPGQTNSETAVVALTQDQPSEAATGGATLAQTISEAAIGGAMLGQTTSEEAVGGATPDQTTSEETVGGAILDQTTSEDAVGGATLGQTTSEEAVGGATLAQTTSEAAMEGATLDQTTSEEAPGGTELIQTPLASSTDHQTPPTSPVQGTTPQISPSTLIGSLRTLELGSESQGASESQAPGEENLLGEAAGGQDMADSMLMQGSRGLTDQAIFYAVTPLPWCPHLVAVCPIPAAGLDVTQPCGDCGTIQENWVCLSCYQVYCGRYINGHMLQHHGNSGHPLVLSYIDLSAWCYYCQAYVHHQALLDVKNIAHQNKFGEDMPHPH
Procedure, shortened: (§1)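 MV4-11 cells were exposed to a range of concentrations for 6 h. Protein extracts were run on SDS-PAGE and immunoblotted for acetylated α-tubulin, acetylated histone H3 and acetylated histone H4, with HSC70 as the loading reference. A representative blot of three independent experiments is shown.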

[6] = molecular target: T2, Protein deacetylase HDAC6 (Homo sapiens); experiment: Inhibition of HDAC6 in human MV4-11 cells assessed as increase in acetylation of alpha tubulin at 0.5 uM measured after 6 hrs by Western blot assay relative to histone H4 acetylation; assay type: cell-based; procedure, shortened: as §1
[7] = molecular target: Class 1 histone deacetylase (Homo sapiens) (UniProt Q13547+O15379+Q92769+Q9BY41); experiment: Inhibition of HDAC class 1 in human MV4-11 cells assessed as upregulation of acetylation of H3 histone at 5 uM measured after 6 hrs by Western blot assay; assay type: cell-based; procedure, shortened: as §1
MM1.S = experiment: Cytotoxicity against human MM1.S cells measured after 72 hrs by spectrophotometer method; assay type: functional, cell-based
MV4-11 [8] = experiment: Induction of apoptosis in human MV4-11 cells assessed as late apoptotic cells at 4 microM measured after 18 hrs by Annexin V/Propidium iodide stain based Flow cytometry assay (reference value: 4.91%); assay type: functional
RPMI-8226 = experiment: Cytotoxicity against human RPMI-8226 cells measured after 72 hrs by spectrophotometer method; assay type: functional, cell-based; details: RPMI-8226, 72 h
Fibroblast [9] = experiment: Cytotoxicity against human fibroblasts measured after 72 hrs by spectrophotometer method; assay type: cell-based
HUVEC = experiment: Cytotoxicity against human HUVEC cells measured after 72 hrs by spectrophotometer method; assay type: cell-based
Fibroblast [10] = experiment: Cytotoxicity against pooled human fibroblasts measured after 72 hrs by spectrophotometer method; assay type: cell-based

Chain of Class 1 histone deacetylase (Homo sapiens) (O15379 whole entry, looked up): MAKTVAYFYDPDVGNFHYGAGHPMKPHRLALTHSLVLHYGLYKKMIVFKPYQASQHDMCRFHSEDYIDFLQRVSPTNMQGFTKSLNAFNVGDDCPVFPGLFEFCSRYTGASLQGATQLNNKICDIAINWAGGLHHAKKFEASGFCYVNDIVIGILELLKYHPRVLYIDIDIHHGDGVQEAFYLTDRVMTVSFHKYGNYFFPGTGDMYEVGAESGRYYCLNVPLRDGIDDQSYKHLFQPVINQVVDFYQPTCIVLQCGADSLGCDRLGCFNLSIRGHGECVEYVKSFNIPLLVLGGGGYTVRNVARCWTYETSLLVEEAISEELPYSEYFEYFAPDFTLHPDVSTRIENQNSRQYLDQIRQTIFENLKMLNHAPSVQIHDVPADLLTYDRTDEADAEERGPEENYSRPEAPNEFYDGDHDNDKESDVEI
Chain of Class 1 histone deacetylase (Homo sapiens) (Q13547 whole entry, looked up): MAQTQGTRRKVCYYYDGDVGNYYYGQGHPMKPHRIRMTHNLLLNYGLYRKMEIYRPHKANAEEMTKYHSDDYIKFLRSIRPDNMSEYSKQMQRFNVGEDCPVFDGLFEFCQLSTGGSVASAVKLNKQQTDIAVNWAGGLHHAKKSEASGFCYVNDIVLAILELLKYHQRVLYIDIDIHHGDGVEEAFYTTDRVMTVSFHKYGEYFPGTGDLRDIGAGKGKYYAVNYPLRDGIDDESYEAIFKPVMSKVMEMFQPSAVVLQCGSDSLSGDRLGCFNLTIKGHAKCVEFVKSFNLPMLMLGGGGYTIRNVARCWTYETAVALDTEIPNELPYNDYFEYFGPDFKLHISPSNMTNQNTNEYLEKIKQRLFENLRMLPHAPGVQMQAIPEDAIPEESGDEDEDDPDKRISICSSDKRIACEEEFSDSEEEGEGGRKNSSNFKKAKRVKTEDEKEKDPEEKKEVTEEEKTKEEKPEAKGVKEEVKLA
Chain of Class 1 histone deacetylase (Homo sapiens) (Q92769 whole entry, looked up): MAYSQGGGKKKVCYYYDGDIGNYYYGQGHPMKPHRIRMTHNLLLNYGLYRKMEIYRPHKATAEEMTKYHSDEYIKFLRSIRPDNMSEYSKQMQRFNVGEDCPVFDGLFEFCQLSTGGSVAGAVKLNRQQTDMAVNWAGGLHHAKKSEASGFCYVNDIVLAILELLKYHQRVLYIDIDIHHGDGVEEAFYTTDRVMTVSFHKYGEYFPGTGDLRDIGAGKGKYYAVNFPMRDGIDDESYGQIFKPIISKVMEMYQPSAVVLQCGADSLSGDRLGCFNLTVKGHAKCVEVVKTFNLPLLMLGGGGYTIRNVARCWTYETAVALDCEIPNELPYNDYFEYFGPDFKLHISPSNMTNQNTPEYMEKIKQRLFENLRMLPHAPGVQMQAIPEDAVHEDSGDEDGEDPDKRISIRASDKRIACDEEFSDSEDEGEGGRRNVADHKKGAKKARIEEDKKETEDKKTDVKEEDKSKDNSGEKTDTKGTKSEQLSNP
Chain of Class 1 histone deacetylase (Homo sapiens) (Q9BY41 whole entry, looked up): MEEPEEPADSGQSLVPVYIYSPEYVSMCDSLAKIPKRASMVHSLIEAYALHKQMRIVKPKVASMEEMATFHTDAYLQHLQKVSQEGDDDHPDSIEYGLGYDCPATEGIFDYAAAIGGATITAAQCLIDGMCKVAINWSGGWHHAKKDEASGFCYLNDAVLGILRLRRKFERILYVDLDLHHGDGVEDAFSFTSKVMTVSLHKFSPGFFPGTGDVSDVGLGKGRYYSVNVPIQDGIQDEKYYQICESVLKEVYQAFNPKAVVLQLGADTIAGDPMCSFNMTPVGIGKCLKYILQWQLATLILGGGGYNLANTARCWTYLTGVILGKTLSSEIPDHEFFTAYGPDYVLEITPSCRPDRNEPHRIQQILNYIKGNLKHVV

| IC50 (Histone deacetylase 6) | Ratio IC50 [3] | Activity [5] | Activity [6] | inhibition [7] | SMILES | IC50 (MV4-11 [1]) | IC50 [2] | IC50 [4] | IC50 (MM1.S) | Activity (MV4-11 [8]) | IC50 (RPMI-8226) | IC50 (Fibroblast [9]) | IC50 (HUVEC) | IC50 (Fibroblast [10]) |
| --- | --- | --- | --- | --- | --- | --- | --- | --- | --- | --- | --- | --- | --- | --- |
| 0.09 µM | – | – | – | – | O=C(CCCCCCNC(=O)c1cnc(N(c2ccccc2)c2ccccc2)nc1)NO [RICOLINOSTAT] | 0.656 µM | > 15 µM | – | – | – | – | – | – | – |
| 0.269 µM | 7.66 | – | – | – | CC(C)(C)c1ccc(C(=O)Nc2ccc(C(=O)NO)cc2)cc1 | – | > 25 µM | > 25 µM | – | – | – | – | – | – |
| 0.154 µM | – | Active | Active | Active | O=C(CCCCCCNC(=O)c1cnc(N(c2ccccc2)c2ccccc2Cl)nc1)NO [CITARINOSTAT] | 1.24 µM | > 25 µM | – | 1.52 µM | 17% | 3.16 µM | 5.7 µM | 4.9 µM | 7.4 µM |
